“Also recorded” adds a separate entry of the source.
Tests used:
HT22 cells [1] = assay: FITC-Aβ42O binding/uptake in HT22 cells; assay type: cell-based, mouse; conditions: FITC-Aβ42O 0.1 μM, 2 h; MAB1965 1 : 500, MnCl2 0.5 mM or MgCl2 5 mM; n=4 replicates
HT22 cells [2] = assay: H2DCF general ROS imaging; assay type: cell-based, mouse; conditions: Aβ42O 1 μM, 2 h, n=6
Summary of the method: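 HT22 cells pretreated 45 min (methods; legend gives 1 h) with or without HUTS-4 (1:250), MAB1965 (1:250) or Nox inhibitor III (40 nM), then Aβ42 oligomers (1 μM, 2 h). After PBS wash, loaded with H2DCF at 50 nM final in HBSS for 15 min at 37°C. Live-cell fluorescence imaging at 37°C under identical acquisition settings.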

HT22 cells [3] = assay: Mitosox-Red mitochondrial superoxide imaging; assay type: cell-based, mouse; conditions: Aβ42O 1 μM, 2 h, n=6
Summary of the method: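 Following 45 min (methods; 1 h per legend) pretreatment ± HUTS-4 (1:250), MAB1965 (1:250) or Nox inhibitor III (40 nM), HT22 cells received Aβ42 oligomers (1 μM, 2 h). Washed, given Mitosox-Red at 5 μM final in PBS for 15 min at 37°C, washed again, fixed and imaged by confocal microscopy with identical settings.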

HT22 cells [4] = assay: JC-1 mitochondrial membrane potential imaging; assay type: cell-based, mouse; conditions: Aβ42O 1 μM, 2 h; HUTS-4 1 : 250, MAB1965 1 : 250, Nox inhibitor 40 nM; n=6
Summary of the method: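 HT22 cells pre-exposed 45 min (methods; legend says 1 h) to HUTS-4 (1:250), MAB1965 (1:250), Nox inhibitor III (40 nM) or none, then Aβ42 oligomers (1 μM, 2 h). Washed, incubated with JC-1 (0.5 μM final, PBS) 15 min at 37°C. Live-cell imaging at 37°C; membrane potential expressed as green/red ratio.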

14-3-3/SSH1 complex = assay: 14-3-3/SSH1 complex, co-immunoprecipitation in HT22 cells; assay type: cell-based, mouse (HT22 mouse cell line); conditions: Aβ42O 1 μM, 2 h
[5] = biological target: β1-integrin-Fc (extracellular domain fused with human IgG-Fc) (Homo sapiens, UniProt P05556); assay: ELISA binding of biotin-Aβ42 to purified β1-integrin-Fc; conditions: n=4 replicates
Sequence of β1-integrin-Fc (extracellular domain fused with human IgG-Fc) (P05556 21-728): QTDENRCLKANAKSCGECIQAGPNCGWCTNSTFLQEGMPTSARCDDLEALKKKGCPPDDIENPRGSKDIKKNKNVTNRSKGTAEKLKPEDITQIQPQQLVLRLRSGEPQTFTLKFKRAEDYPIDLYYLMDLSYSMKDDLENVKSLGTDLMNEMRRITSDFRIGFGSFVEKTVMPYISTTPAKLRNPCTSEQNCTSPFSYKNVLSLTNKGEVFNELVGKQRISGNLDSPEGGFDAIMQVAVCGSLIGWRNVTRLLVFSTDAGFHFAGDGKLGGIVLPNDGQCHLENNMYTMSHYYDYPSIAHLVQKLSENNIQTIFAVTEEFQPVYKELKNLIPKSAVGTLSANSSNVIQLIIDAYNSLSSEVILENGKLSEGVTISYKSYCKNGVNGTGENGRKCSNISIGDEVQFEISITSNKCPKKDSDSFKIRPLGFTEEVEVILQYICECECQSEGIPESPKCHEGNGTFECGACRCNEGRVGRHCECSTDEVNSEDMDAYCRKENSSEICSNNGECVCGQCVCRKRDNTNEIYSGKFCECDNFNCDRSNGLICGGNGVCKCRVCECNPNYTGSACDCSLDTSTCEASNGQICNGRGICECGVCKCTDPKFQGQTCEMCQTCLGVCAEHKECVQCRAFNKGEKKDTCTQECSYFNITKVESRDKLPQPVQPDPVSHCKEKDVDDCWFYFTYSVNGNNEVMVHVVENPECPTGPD

[6] = system: DIV21 primary hippocampal neurons; assay: FITC-Aβ42O binding to DIV21 primary hippocampal neurons; assay type: cell-based; conditions: 100 nM FITC-Aβ42O, 1 h, 37 °C
Drebrin = Drebrin staining in DIV21 hippocampal neurons; assay type: cell-based, mouse; conditions: Aβ42O 1 μM, 2 h, n=4–6 replicates
Summary of the method: (§1)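 Hippocampal neurons from P0 WT or Cofilin+/− pups grown on poly-D-lysine to DIV21, then given Aβ42 oligomers (1 μM, 2 h). Fixed in 4% paraformaldehyde 15 min at RT, serum-blocked, primary antibody (Drebrin or PSD95) overnight at 4°C, secondary 45 min at RT; F-actin stained by rhodamine-phalloidin. Mean intensity measured in spine-containing neurites; n=4–6, ANOVA with Tukey test.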

Talin [7] = assay: FC-enriched fractionation of HT22 cells, Talin; assay type: cell-based, mouse (HT22 mouse cell line); conditions: Aβ42O (1 μM in text; 0, 0.25, 2 μM for 0, 2, 4 h in Figure S3 legend)
Summary of the method: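 HT22 cells exposed to Aβ42 oligomers. Cytosolic proteins released with saponin buffer (0.1% saponin, 25 mM HEPES, 75 mM potassium acetate) for 10 min on ice. Remaining membrane/cytoskeletal proteins extracted in 2× SDS sample buffer with sonication to give the focal-contact-enriched fraction. Talin detected by immunoblot with ECL.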

[8] = system: Cofilin (phospho-Cofilin); assay: Cytosolic phospho-Cofilin in HT22 cells; assay type: cell-based, mouse (HT22 mouse cell line); conditions: Aβ42O 1 μM; 0, 2, 4 h
Summary of the method: (§2)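 HT22 cells exposed to Aβ42 oligomers (1 μM) for 0, 2 or 4 h. Intact mitochondria separated from cytosol with a commercial isolation kit. Protein measured by BCA. Equal amounts run on SDS-PAGE, blotted to nitrocellulose, probed and detected by peroxidase secondary/ECL. Bands quantified densitometrically; n=4 replicates, t-test.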

Talin [9] = assay: FC-enriched fractionation of primary cortical neurons, Talin; assay type: cell-based, mouse; conditions: Aβ42O 1 μM, 2 h, n=3 replicates
Summary of the method: (§3)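 DIV14 cortical neurons from P0 WT or Cofilin+/− pups given Aβ42 oligomers (1 μM, 2 h). Cytosol extracted with saponin buffer (0.1% saponin, 25 mM HEPES, 75 mM potassium acetate) 10 min on ice; residue taken up in 2× SDS sample buffer with sonication (focal-contact fraction). Talin/Vinculin immunoblotted and normalized to vehicle controls set at 100%; n=3, t-test.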

β1-integrin = assay type: cell-based, mouse (HT22 mouse cell line); conditions: Aβ42O 1 μM, 2 h; direct immunoblotting (total)
HT22 cells [10] = assay: Annexin V/PI apoptosis assay, HT22 cells; assay type: cell-based, mouse; conditions: Aβ42O 1 μM, 24 h / 18 h, 1% FBS; n=4 replicates
Summary of the method: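 HT22 cells transfected for 48 h with Lipofectamine 2000 with control or SSH1 siRNA (100 nM final), then exposed to Aβ42 oligomers (1 μM, 18 h) in 1% FBS medium. Cells stained on coverslips with FITC-Annexin V and propidium iodide for 20 min at 25°C in the dark, PBS-washed and imaged by fluorescence confocal microscopy. Annexin V marks early apoptosis, PI late apoptosis.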

PSD95 = PSD95 staining in DIV21 hippocampal neurons; assay type: cell-based, mouse; conditions: Aβ42O 1 μM, 2 h, n=4–6 replicates
Summary of the method: as §1

PrP^c = assay type: cell-based, mouse (HT22 mouse cell line)
Cofilin (mitochondrial) = assay: Translocation of Cofilin to mitochondria in HT22 cells; assay type: cell-based, mouse (HT22 mouse cell line); conditions: Aβ42O 1 μM; 0, 2, 4 h; n=4 replicates
Summary of the method: as §2

activated β1-integrin = assay: FITC-HUTS-4 staining of activated β1-integrin in primary hippocampal neurons; assay type: cell-based; conditions: DIV14 fixed and permeabilized neurons; Aβ42O 1 μM, 2 h; n=4 replicates
[11] = system: transferrin receptor (TfR); assay: Cell surface biotinylation, surface TfR in HT22 cells; assay type: cell-based, mouse (HT22 mouse cell line); conditions: Aβ42O 1 μM, 2 h or FN coating; surface/total; n⩾3 replicates
[12] = system: Cofilin (phospho-Cofilin); assay: Immunoblot of phospho-Cofilin in primary cortical neurons; assay type: cell-based, mouse; conditions: Aβ42O 1 μM, 2 h, n=4 replicates
[13] = SDS-PAGE/immunoblotting of Aβ42 oligomer preparations; assay type: physicochemical; conditions: immunoblotting of Aβ42O preparation
SSH1/Cofilin complex = assay: SSH1/Cofilin complex, co-immunoprecipitation in HT22 cells; assay type: cell-based, mouse (HT22 mouse cell line); conditions: Aβ42O 1 μM, 2 h; n=3 replicates
F-actin = F-actin staining in DIV21 hippocampal neurons; assay type: cell-based, mouse; conditions: Aβ42O 1 μM, 2 h, n=4–6 replicates
Summary of the method: as §1

Vinculin = assay: FC-enriched fractionation of primary cortical neurons, Vinculin; assay type: cell-based, mouse; conditions: Aβ42O 1 μM, 2 h, n=3 replicates
Summary of the method: as §3

focal Vinculin = assay: Focal Vinculin immunostaining in DIV21 primary hippocampal neurons; assay type: cell-based; conditions: Aβ42O 1 μM, 2 h, n=5 replicates
[14] = HUTS-4 1 : 250, MAB1965 1 : 250, Nox inhibitor 40 nM
[15] = DIV14 Cofilin^+/− cortical neurons

With [Cl][Mn][Cl] [MnCl2] the “effect on FITC-Aβ42O binding to HT22 cells” value (HT22 cells [1]) was “significantly reduced”.

With c1ccc(Cn2nnc3c(Sc4nc5ccccc5o4)ncnc32)cc1 [NOX inhibitor] the “prevention of Aβ42O-induced change in H2DCF” value (HT22 cells [2]; [14]) was “significantly prevented such changes”, the “prevention of Aβ42O-induced change in Mitosox-Red” value (HT22 cells [3]; [14]) was “significantly prevented such changes” and the “extent of restoration of JC-1 membrane potential” value (HT22 cells [4]) was “not fully restored”.

With Cc1c(C)c2c(c(C)c1O)CCC(C)(C(=O)O)O2 (stereo not shown) [Trolox] the “restoration of 14-3-3/SSH1 complexes reduced by Aβ42O” value (14-3-3/SSH1 complex; prior treatment 30 min, MAB1965 1:250 or Trolox 200 µM) was “largely restored”.

For “Aβ42 monomers: freshly solubilized monomer; tested as biotin-Aβ42M”, the “binding to β1-integrin-Fc, monomers and fibrils” value ([5]; 5 mM MgCl2, biotin-Aβ42M or biotin-Aβ42F) was “bound poorly to β1-integrin-Fc”.

In the case of “FITC-Aβ42O: FITC-Aβ1-42 (American Peptide), oligomer preparation”, the “FITC-Aβ42O binding to neurons (localisation)” value [6] is reported as “associated with dendrites and dendritic spines”.

For “amyloid-β protein 1–42 oligomers [Aβ42O]”, the “ROS levels (H2DCF)” value (HT22 cells [2]) was “increased ROS levels”, the “effect on Drebrin, WT neurons” value (Drebrin; spine-containing neurites) was “significantly depleted F-actin, Drebrin, and PSD95” and the “effect on Drebrin, Cofilin^+/− neurons” value (Drebrin; Cofilin^+/−) was “no significant effects”. The “effect on FC-enriched Talin, HT22 cells” value (Talin [7]) was “saliently reduced FC-enriched but not cytosolic (cyto) Vinculin and Talin”, the “mitochondrial superoxide (Mitosox-Red)” value (HT22 cells [3]) was “increased mitochondrial superoxide (Mitosox-Red)” and the “phospho-Cofilin in the cytosol” value [8] was “decreasing phospho-Cofilin in the cytosol”. For the same compound, the “effect on FC Talin, Cofilin^+/− neurons” value (Talin [9]; [15]) was “did not significantly deplete Vinculin and Talin”, the “effect on FC-enriched/focal Talin, WT primary neurons” value (Talin [9]; DIV14 cortical neurons) was “saliently reduced FC-enriched but not cytosolic (cyto) Vinculin and Talin; also recorded: depleted focal Vinculin and Talin” and the “effect on total β1-integrin” value (β1-integrin) was “without altering total β1-integrin”. The “binding to β1-integrin-Fc with MnCl2” value ([5]; MnCl2 0.5 mM) was “essentially eliminated Aβ42O binding; also recorded: failed to support Aβ42O binding to β1-integrin-Fc”, the “binding to β1-integrin-Fc in the absence of cation” value ([5]; no cation / absence of Mg^2+) was “did not bind to β1-integrin-Fc; also recorded: minimal binding” and the “induction of early (Annexin V) and late (PI) apoptosis” value (HT22 cells [10]) was “significant induction of early (Annexin V) and late (PI) apoptosis”. The “effect on PSD95, WT neurons” value (PSD95; spine-containing neurites) was “significantly depleted F-actin, Drebrin, and PSD95”, the “effect on PSD95, Cofilin^+/− neurons” value (PSD95; Cofilin^+/−) was “no significant effects” and the “effect on surface PrP^c” value (PrP^c) was “unaffected”. For the same compound, the “translocation of Cofilin to mitochondria” value (Cofilin (mitochondrial)) was “rapidly increased the translocation of Cofilin to mitochondria”, the “reduction of FITC-HUTS-4-positive activated β1-integrin” value (activated β1-integrin) was over 50% and the “effect on surface TfR” value [11] was “no significant effect on surface TfR”. The 14-3-3/SSH1 complexes (14-3-3/SSH1 complex) was “reduced 14-3-3/SSH1 complexes”, the Cofilin dephosphorylation/activation ([12]; WT primary cortical neurons) was “significantly induced Cofilin dephosphorylation/activation” and the “Cofilin dephosphorylation in β1-integrin cKO neurons” value ([12]; β1-integrin cKO neurons (Lenti-Cre-mRFP)) was “absent in β1-integrin cKO neurons”. The “oligomeric state on SDS-PAGE” value [13] was “contained SDS-resistant dimers, trimers, and tetramers”, the SSH1/Cofilin complexes (SSH1/Cofilin complex) was “significantly increased SSH1/Cofilin complexes” and the “effect on F-actin, WT neurons” value (F-actin; spine-containing neurites) was “significantly depleted F-actin, Drebrin, and PSD95”. For the same compound, the “effect on F-actin, Cofilin^+/− neurons” value (F-actin; Cofilin^+/−) was “no significant effects”, the “effect on FC Vinculin, Cofilin^+/− neurons” value (Vinculin; [15]) was “did not significantly deplete Vinculin and Talin” and the “effect on FC-enriched/focal Vinculin, WT primary neurons” value (Vinculin; DIV14 cortical neurons) was “saliently reduced FC-enriched but not cytosolic (cyto) Vinculin and Talin; also recorded: depleted focal Vinculin and Talin”. For the same compound, the “focal Vinculin immunoreactivity in spine-containing dendrites” value (focal Vinculin) was “significantly reduced focal Vinculin immunoreactivity”.

With fibronectin [FN] the “effect on surface PrP^c” value (PrP^c) was “unaffected” and the “effect on surface TfR” value [11] was “modestly, but significantly, increased surface/total transferrin receptor (TfR)”.

Source: publication PMC4423195 (Cell Death and Differentiation, 2015)
